ChEMBL document CHEMBL2331548, “Identification of N-acyl 4-(3-pyridonyl)phenylalanine derivatives and their orally active prodrug esters as dual acting α4β1 and α4β7 receptor antagonists” (Bioorg Med Chem Lett, 2013)

molecular target: T1, Integrin alpha-4/beta-1 (Homo sapiens, UniProt P05556+P13612); test: Inhibition of human VCAM1 binding to integrin alpha4beta1 receptor in human Ramos cells labeled with Calcein AM; type: cell-based; settings: not given
Outline: (§1)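 Serially diluted compound tested for blocking adhesion of Calcein AM-labelled cells to recombinant human counter-ligand: RAMOS cells on VCAM-1 (α4β1) and RPMI 8866 cells on MAdCAM-1 (α4β7). Cells activated beforehand in Mn2+-containing binding buffer for maximal activation. IC50 taken from fluorescence; RO0270608 run on every plate, and relative potency expressed as fold versus this control because cell activity drifted with passage.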

T1 sequence (P05556 whole entry, one chain of several): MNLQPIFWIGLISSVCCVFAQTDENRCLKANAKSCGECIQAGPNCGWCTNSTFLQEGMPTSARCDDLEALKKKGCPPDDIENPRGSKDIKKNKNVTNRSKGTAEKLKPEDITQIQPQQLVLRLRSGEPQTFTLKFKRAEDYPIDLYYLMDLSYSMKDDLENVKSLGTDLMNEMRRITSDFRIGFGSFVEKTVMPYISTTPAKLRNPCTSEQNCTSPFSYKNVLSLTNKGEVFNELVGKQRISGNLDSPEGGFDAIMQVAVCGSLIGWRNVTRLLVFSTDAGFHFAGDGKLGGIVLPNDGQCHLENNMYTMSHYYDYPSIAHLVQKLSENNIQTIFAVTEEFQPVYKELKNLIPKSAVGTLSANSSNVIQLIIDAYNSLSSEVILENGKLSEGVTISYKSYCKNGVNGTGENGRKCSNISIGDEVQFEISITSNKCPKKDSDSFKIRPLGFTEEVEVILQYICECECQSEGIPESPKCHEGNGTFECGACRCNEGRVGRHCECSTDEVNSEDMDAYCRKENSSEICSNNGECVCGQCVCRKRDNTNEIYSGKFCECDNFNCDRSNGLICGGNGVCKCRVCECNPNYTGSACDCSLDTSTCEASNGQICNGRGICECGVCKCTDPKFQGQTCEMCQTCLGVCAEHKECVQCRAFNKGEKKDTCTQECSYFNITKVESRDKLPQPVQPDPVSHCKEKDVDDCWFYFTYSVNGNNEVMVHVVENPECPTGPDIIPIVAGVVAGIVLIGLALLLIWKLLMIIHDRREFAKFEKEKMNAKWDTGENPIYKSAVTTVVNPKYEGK

| Structure (SMILES) | IC50 [nM] |
| --- | --- |
| COc1ccc(Br)c(C(=O)N[C@@H](Cc2ccc(-c3cccn(C)c3=O)cc2)C(=O)O)c1 | 419 |
| Cc1cc(C(F)(F)F)c(-c2ccc(C[C@H](NC(=O)c3c(Cl)cccc3Cl)C(=O)O)cc2)c(=O)n1Cc1ccccc1 | 560 |
| Cc1ccn(C)c(=O)c1-c1ccc(C[C@H](NC(=O)c2c(Cl)cccc2Cl)C(=O)O)cc1 | 90 |
| Cc1cccc(C(C)C)c1C(=O)N[C@@H](Cc1ccc(-c2c(C(F)(F)F)cc(C)n(C)c2=O)cc1)C(=O)O | 366 |
| Cc1cccc(Cl)c1C(=O)N[C@@H](Cc1ccc(-c2cccn(C)c2=O)cc1)C(=O)O | 582 |

Results, then the compound that gave them:

| IC50 [nM] | Structure (SMILES) |
| --- | --- |
| 112 | CCn1c(C)cc(C(F)(F)F)c(-c2ccc(C[C@H](NC(=O)c3c(Cl)cccc3Cl)C(=O)O)cc2)c1=O |
| 269 | Cc1cc(C(F)(F)F)n(C)c(=O)c1-c1ccc(C[C@H](NC(=O)c2c(Cl)cccc2Cl)C(=O)O)cc1 |
| 48 | Cc1cccc(Cl)c1C(=O)N[C@@H](Cc1ccc(-c2c(C(F)(F)F)cc(C)n(C)c2=O)cc1)C(=O)O |
| 820 | Cc1cc(C(F)(F)F)c(-c2ccc(C[C@H](NC(=O)c3c(Cl)cccc3Cl)C(=O)O)cc2)c(=O)[nH]1 |

molecular target: Integrin alpha-4/beta-7 (Homo sapiens) (UniProt P13612+P26010); test: Inhibition of human MAdCAM1 binding to integrin alpha4beta7 receptor in human RPMI 8866 cells labeled with Calcein AM relative to RO0270608; type: cell-based; settings: not given; outline: as §1

| Structure (SMILES) | Ratio IC50 |
| --- | --- |
| Cc1cc(C(F)(F)F)c(-c2ccc(C[C@H](NC(=O)c3c(Cl)cccc3Cl)C(=O)O)cc2)c(=O)n1Cc1ccccc1 | 0.96 |
| Cc1ccn(C)c(=O)c1-c1ccc(C[C@H](NC(=O)c2c(Cl)cccc2Cl)C(=O)O)cc1 | 1.6 |
| Cc1cccc(C(C)C)c1C(=O)N[C@@H](Cc1ccc(-c2c(C(F)(F)F)cc(C)n(C)c2=O)cc1)C(=O)O | 0.23 |
| Cc1cccc(Cl)c1C(=O)N[C@@H](Cc1ccc(-c2cccn(C)c2=O)cc1)C(=O)O | 0.46 |

More lines, now with the values ahead:

| Ratio IC50 | Structure (SMILES) |
| --- | --- |
| 1.9 | CCn1c(C)cc(C(F)(F)F)c(-c2ccc(C[C@H](NC(=O)c3c(Cl)cccc3Cl)C(=O)O)cc2)c1=O |
| 2.2 | Cc1cc(C(F)(F)F)n(C)c(=O)c1-c1ccc(C[C@H](NC(=O)c2c(Cl)cccc2Cl)C(=O)O)cc1 |
| 3.5 | Cc1cccc(Cl)c1C(=O)N[C@@H](Cc1ccc(-c2c(C(F)(F)F)cc(C)n(C)c2=O)cc1)C(=O)O |
| 0.65 | Cc1cc(C(F)(F)F)c(-c2ccc(C[C@H](NC(=O)c3c(Cl)cccc3Cl)C(=O)O)cc2)c(=O)[nH]1 |

tested on: not listed separately; test: Apparent permeability across human Caco2 cells; type: ADME, cell-based; settings: Caco-2

| Papp [×10⁻⁶ cm/s] | Structure (SMILES) |
| --- | --- |
| 22.8 | COCCCOC(=O)[C@H](Cc1ccc(-c2c(C(F)(F)F)cc(C)n(C)c2=O)cc1)NC(=O)c1c(Cl)cccc1Cl |

molecular target: T2, Integrin alpha-4/beta-7 (Homo sapiens, UniProt P13612+P26010); test: Inhibition of human MAdCAM1 binding to integrin alpha4beta7 receptor in human RPMI 8866 cells labeled with Calcein AM; type: cell-based; settings: not given; outline: as §1
T2 sequence (P13612 whole entry): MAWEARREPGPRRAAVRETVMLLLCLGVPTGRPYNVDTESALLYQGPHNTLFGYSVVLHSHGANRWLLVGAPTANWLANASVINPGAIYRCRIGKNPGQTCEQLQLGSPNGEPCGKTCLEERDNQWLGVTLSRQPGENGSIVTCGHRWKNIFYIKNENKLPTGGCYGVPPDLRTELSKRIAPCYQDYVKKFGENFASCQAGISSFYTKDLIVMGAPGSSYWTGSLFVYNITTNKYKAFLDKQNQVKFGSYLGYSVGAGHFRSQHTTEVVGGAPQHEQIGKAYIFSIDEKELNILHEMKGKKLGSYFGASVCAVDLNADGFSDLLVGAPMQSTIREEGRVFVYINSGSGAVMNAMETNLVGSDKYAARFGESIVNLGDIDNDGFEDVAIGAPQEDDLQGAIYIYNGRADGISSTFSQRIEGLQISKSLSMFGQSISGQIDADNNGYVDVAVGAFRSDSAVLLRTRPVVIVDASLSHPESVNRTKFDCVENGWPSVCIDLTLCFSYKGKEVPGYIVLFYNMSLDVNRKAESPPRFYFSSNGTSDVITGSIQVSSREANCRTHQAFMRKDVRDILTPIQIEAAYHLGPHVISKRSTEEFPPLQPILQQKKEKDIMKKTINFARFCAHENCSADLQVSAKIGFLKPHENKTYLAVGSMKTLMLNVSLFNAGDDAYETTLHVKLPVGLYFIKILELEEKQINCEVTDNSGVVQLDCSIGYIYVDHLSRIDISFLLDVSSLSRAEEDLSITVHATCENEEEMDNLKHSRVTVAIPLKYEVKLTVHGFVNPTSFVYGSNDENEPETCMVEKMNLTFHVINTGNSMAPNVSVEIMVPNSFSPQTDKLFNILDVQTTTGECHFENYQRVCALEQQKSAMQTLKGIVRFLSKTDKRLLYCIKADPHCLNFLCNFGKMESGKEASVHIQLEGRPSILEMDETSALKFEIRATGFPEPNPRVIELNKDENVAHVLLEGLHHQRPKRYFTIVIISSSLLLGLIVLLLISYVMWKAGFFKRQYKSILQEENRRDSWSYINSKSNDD
T2 sequence (P26010 whole entry): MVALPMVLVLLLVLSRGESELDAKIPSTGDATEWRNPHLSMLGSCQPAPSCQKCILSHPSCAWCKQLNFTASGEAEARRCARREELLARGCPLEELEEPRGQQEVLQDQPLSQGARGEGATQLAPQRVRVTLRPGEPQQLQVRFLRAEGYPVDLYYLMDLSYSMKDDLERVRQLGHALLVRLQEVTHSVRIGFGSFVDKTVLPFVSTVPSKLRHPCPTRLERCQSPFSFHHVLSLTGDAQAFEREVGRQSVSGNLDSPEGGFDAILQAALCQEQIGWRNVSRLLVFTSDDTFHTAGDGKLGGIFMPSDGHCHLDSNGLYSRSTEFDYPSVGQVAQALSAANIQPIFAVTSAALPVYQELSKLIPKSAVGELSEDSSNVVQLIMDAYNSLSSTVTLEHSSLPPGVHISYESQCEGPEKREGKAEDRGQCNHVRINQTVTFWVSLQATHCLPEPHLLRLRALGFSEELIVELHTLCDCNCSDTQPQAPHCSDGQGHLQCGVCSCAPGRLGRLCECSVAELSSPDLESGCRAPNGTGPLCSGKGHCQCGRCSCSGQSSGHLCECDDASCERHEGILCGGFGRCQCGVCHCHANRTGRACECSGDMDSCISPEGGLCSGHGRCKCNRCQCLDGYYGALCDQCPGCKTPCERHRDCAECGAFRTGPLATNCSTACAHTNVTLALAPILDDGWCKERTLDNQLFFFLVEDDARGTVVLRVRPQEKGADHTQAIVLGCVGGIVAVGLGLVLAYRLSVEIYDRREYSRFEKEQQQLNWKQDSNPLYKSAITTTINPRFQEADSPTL

| Structure (SMILES) | IC50 [nM] |
| --- | --- |
| Cc1cc(C(F)(F)F)c(-c2ccc(C[C@H](NC(=O)c3c(Cl)cccc3Cl)C(=O)O)cc2)c(=O)n1Cc1ccccc1 | 600 |
| Cc1ccn(C)c(=O)c1-c1ccc(C[C@H](NC(=O)c2c(Cl)cccc2Cl)C(=O)O)cc1 | 179 |
| Cc1cccc(C(C)C)c1C(=O)N[C@@H](Cc1ccc(-c2c(C(F)(F)F)cc(C)n(C)c2=O)cc1)C(=O)O | 1290 |
| Cc1cccc(Cl)c1C(=O)N[C@@H](Cc1ccc(-c2cccn(C)c2=O)cc1)C(=O)O | 687 |

Continued, values first:

| IC50 [nM] | Structure (SMILES) |
| --- | --- |
| 61 | CCn1c(C)cc(C(F)(F)F)c(-c2ccc(C[C@H](NC(=O)c3c(Cl)cccc3Cl)C(=O)O)cc2)c1=O |
| 126 | Cc1cc(C(F)(F)F)n(C)c(=O)c1-c1ccc(C[C@H](NC(=O)c2c(Cl)cccc2Cl)C(=O)O)cc1 |
| 154 | Cc1cccc(Cl)c1C(=O)N[C@@H](Cc1ccc(-c2c(C(F)(F)F)cc(C)n(C)c2=O)cc1)C(=O)O |
| 810 | Cc1cc(C(F)(F)F)c(-c2ccc(C[C@H](NC(=O)c3c(Cl)cccc3Cl)C(=O)O)cc2)c(=O)[nH]1 |

tested on: not listed separately; test: Oral bioavailability in rat; type: ADME, organism-based; settings: in vivo

| bioavailability [%] | Structure (SMILES) |
| --- | --- |
| 2 | COCCCOC(=O)[C@H](Cc1ccc(-c2c(C(F)(F)F)cc(C)n(C)c2=O)cc1)NC(=O)c1c(Cl)cccc1Cl |

molecular target: T1, Integrin alpha-4/beta-1; test: Inhibition of human VCAM1 binding to integrin alpha4beta1 receptor in human Ramos cells labeled with Calcein AM relative to RO0270608; type: cell-based; settings: not given; outline: as §1

| Structure (SMILES) | Ratio IC50 |
| --- | --- |
| Cc1cc(C(F)(F)F)c(-c2ccc(C[C@H](NC(=O)c3c(Cl)cccc3Cl)C(=O)O)cc2)c(=O)n1Cc1ccccc1 | 0.12 |
| Cc1ccn(C)c(=O)c1-c1ccc(C[C@H](NC(=O)c2c(Cl)cccc2Cl)C(=O)O)cc1 | 0.37 |
| Cc1cccc(C(C)C)c1C(=O)N[C@@H](Cc1ccc(-c2c(C(F)(F)F)cc(C)n(C)c2=O)cc1)C(=O)O | 0.36 |
| Cc1cccc(Cl)c1C(=O)N[C@@H](Cc1ccc(-c2cccn(C)c2=O)cc1)C(=O)O | 0.03 |

More lines, now with the values ahead:

| Ratio IC50 | Structure (SMILES) |
| --- | --- |
| 0.4 | CCn1c(C)cc(C(F)(F)F)c(-c2ccc(C[C@H](NC(=O)c3c(Cl)cccc3Cl)C(=O)O)cc2)c1=O |
| 0.11 | Cc1cc(C(F)(F)F)n(C)c(=O)c1-c1ccc(C[C@H](NC(=O)c2c(Cl)cccc2Cl)C(=O)O)cc1 |
| 0.47 | Cc1cccc(Cl)c1C(=O)N[C@@H](Cc1ccc(-c2c(C(F)(F)F)cc(C)n(C)c2=O)cc1)C(=O)O |
| 0.08 | Cc1cc(C(F)(F)F)c(-c2ccc(C[C@H](NC(=O)c3c(Cl)cccc3Cl)C(=O)O)cc2)c(=O)[nH]1 |
